Data from ChEMBL document CHEMBL3351861, “New synthetic sulfone derivatives inhibit growth, adhesion and the leucine arylamidase APE2 gene expression of Candida albicans in vitro” (2015).
Converted amounts (≈) assume the structure as drawn.

How the values were obtained:
Candida albicans [1] = test: Inhibition of cell adhesion of compound pre-treated Candida albicans CAI4 expressing delta-efg1 (EFG1) gene to human Caco2 cells assessed as cell adhesion level at 16 ug/ml pre-incubated for 18 hrs by colony counting method (reference value: 2.6 +/- 2.33%); type: functional, Caco-2; design: scale not given: the % may be the effect or the level left
Candida albicans [2] = test: Antifungal activity against Candida albicans CAI4 expressing delta-efg1 gene assessed as growth inhibition at 0.5 ug/ml by CLSI M27-A3 method; type: functional; conditions: read-out: GI
In short: (§1)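 CLSI M27-A3 broth microdilution in RPMI, read after 48 h. Strains pre-grown 18 h in YEPD at 30°C. Final inoculum 0.5×10^2–2.5×10^3 cells/ml. Two-fold dilutions in RPMI came from a 1600 µg/ml stock in water with 9% DMSO; final DMSO was 0.09%. OD405 read, % inhibition = 100 − (CTW−SCW)/(GCW−SCW). Triplicate on three occasions, mean±SD.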

Candida albicans [3] = test: Inhibition of cell adhesion of compound pre-treated Candida albicans CAI4 expressing delta-cph1/delta-efg1 (EFG1) gene to human Caco2 cells assessed as cell adhesion level at 16 ug/ml pre-incubated for 18 hrs by colony counting method (reference value: 1.24 +/- 1.06%); type: functional, Caco-2; design: scale not given: the % may be the effect or the level left
Candida albicans [4] = test: Inhibition of cell adhesion of compound pre-treated Candida albicans CAI4 expressing delta-efg1 gene to human Caco2 cells assessed as cell adhesion level at 16 ug/ml pre-incubated for 18 hrs by colony counting method (reference value: 2.1 +/- 3.52%); type: functional, Caco-2; design: scale not given: the % may be the effect or the level left
Candida albicans [5] = test: Antifungal activity against Candida albicans CAI4 expressing delta-efg1 gene assessed as growth inhibition at by CLSI M27-A3 method; type: functional
In short: (§2)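 CLSI M27-A3 broth microdilution in RPMI. Final inoculum 0.5×10^2 to 2.5×10^3 cells/ml. Seven two-fold concentrations from 0.25 to 16 µg/ml, with DMSO held at 0.09% (v/v) in all wells. Compound-free growth controls and sterility controls are run for each strain. […] Triplicate on three occasions.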

Candida albicans [6] = test: Antifungal activity against Candida albicans CAI4 expressing delta-cph1/delta-efg1 gene assessed as growth inhibition at 16 ug/ml by CLSI M27-A3 method; type: functional; conditions: read-out: GI; in short: as §1
Candida albicans [7] = test: Antifungal activity against Candida albicans 90028 assessed as growth inhibition at 16 ug/ml by CLSI M27-A3 method; type: functional; conditions: read-out: GI; in short: as §1
Candida albicans [8] = test: Antifungal activity against Candida albicans CAI4 expressing delta-efg1 (EFG1) gene assessed as growth inhibition at 1 ug/ml by CLSI M27-A3 method; type: functional; conditions: read-out: GI; in short: as §1
Candida albicans [9] = test: Antifungal activity against Candida albicans CAI4 expressing delta-efg1 (EFG1) gene assessed as growth inhibition at 2 ug/ml by CLSI M27-A3 method; type: functional; conditions: read-out: GI; in short: as §1
Candida albicans [10] = test: Antifungal activity against Candida albicans CAI4 expressing delta-efg1 (EFG1) gene assessed as growth inhibition at 0.25 ug/ml by CLSI M27-A3 method; type: functional; conditions: read-out: GI; in short: as §1
Candida albicans [11] = test: Antifungal activity against Candida albicans CAI4 expressing delta-efg1 gene assessed as growth inhibition at 16 ug/ml by CLSI M27-A3 method; type: functional; conditions: read-out: GI; in short: as §2
Candida albicans [12] = test: Antifungal activity against Candida albicans CAI4 expressing delta-cph1/delta-efg1 gene assessed as growth inhibition at 1 ug/ml by CLSI M27-A3 method; type: functional; conditions: read-out: GI; in short: as §1
Candida albicans [13] = test: Antifungal activity against Candida albicans 90028 assessed as growth inhibition at 0.25 ug/ml by CLSI M27-A3 method; type: functional; conditions: read-out: GI; in short: as §1
Candida albicans [14] = test: Inhibition of cell adhesion of compound pre-treated Candida albicans CAI4 expressing delta-efg1/delta-cph1 gene to human Caco2 cells assessed as cell adhesion level at 16 ug/ml pre-incubated for 18 hrs by colony counting method (reference value: 1.22 +/- 0.78%); type: functional, Caco-2; design: scale not given: the % may be the effect or the level left
Candida albicans [15] = test: Antifungal activity against Candida albicans CAI4 expressing delta-efg1 (EFG1) gene assessed as growth inhibition at 0.5 ug/ml by CLSI M27-A3 method; type: functional; conditions: read-out: GI; in short: as §1
Candida albicans [16] = test: Antifungal activity against Candida albicans CAI4 expressing delta-cph1/delta-efg1 (EFG1) gene assessed as growth inhibition at 1 ug/ml by CLSI M27-A3 method; type: functional; conditions: read-out: GI; in short: as §1
Candida albicans [17] = test: Antifungal activity against Candida albicans CAI4 expressing delta-efg1 gene assessed as growth inhibition at 4 ug/ml by CLSI M27-A3 method; type: functional; conditions: read-out: GI; in short: as §2
Candida albicans [18] = test: Inhibition of cell adhesion of compound pre-treated Candida albicans CAI4 expressing delta-efg1/delta-cph1 gene to human Caco2 cells assessed as cell adhesion level at 4 ug/ml pre-incubated for 18 hrs by colony counting method (reference value: 1.22 +/- 0.78%); type: functional, Caco-2; design: scale not given: the % may be the effect or the level left
Candida albicans [19] = test: Inhibition of cell adhesion of compound pre-treated Candida albicans CAI4 expressing delta-efg1 gene to human Caco2 cells assessed as cell adhesion level at 4 ug/ml pre-incubated for 18 hrs by colony counting method (reference value: 2.1 +/- 3.52%); type: functional, Caco-2; design: scale not given: the % may be the effect or the level left
Candida albicans [20] = test: Antifungal activity against Candida albicans CAI4 expressing delta-efg1 (EFG1) gene assessed as growth inhibition at by CLSI M27-A3 method; type: functional
Candida albicans [21] = test: Inhibition of cell adhesion of compound pre-treated Candida albicans CAI4 expressing delta-cph1 gene to human Caco2 cells assessed as cell adhesion level at 16 ug/ml pre-incubated by colony counting method (reference value: 1.6 +/- 0.65%); design: scale not given: the % may be the effect or the level left
Candida albicans [22] = test: Antifungal activity against Candida albicans CAI4 expressing delta-cph1 (CPH1) gene assessed as growth inhibition at 2 ug/ml by CLSI M27-A3 method; type: functional; conditions: read-out: GI; in short: as §1
Candida albicans [23] = test: Antifungal activity against Candida albicans CAI4 expressing delta-cph1 (CPH1) gene assessed as growth inhibition at 0.5 ug/ml by CLSI M27-A3 method; type: functional; conditions: read-out: GI; in short: as §1
Candida albicans [24] = test: Antifungal activity against Candida albicans CAI4 expressing delta-cph1/delta-efg1 (EFG1) gene assessed as growth inhibition at 16 ug/ml by CLSI M27-A3 method; type: functional; conditions: read-out: GI; in short: as §1
Candida albicans [25] = test: Antifungal activity against Candida albicans 90028 assessed as growth inhibition at 1 ug/ml by CLSI M27-A3 method; type: functional; conditions: read-out: GI; in short: as §1
Candida albicans [26] = test: Antifungal activity against Candida albicans CAI4 expressing delta-cph1 gene assessed as growth inhibition at 16 ug/ml by CLSI M27-A3 method; type: functional; conditions: read-out: GI; in short: as §1
Candida albicans [27] = test: Inhibition of cell adhesion of compound pre-treated Candida albicans SC5314 to human Caco2 cells assessed as cell adhesion level at 16 ug/ml pre-incubated for 18 hrs by colony counting method (reference value: 1.1 +/- 1.1%); type: functional, Caco-2; design: scale not given: the % may be the effect or the level left
Candida albicans [28] = test: Inhibition of cell adhesion of compound pre-treated Candida albicans CAI4 expressing delta-cph1 (CPH1) gene to human Caco2 cells assessed as cell adhesion level at 8 ug/ml pre-incubated for 18 hrs by colony counting method (reference value: 5.37 +/- 12.4%); type: functional, Caco-2; design: scale not given: the % may be the effect or the level left
Candida albicans [29] = test: Antifungal activity against Candida albicans 90028 assessed as growth inhibition at 4 ug/ml by CLSI M27-A3 method; type: functional; conditions: read-out: GI; in short: as §1
Candida albicans [30] = test: Antifungal activity against Candida albicans CAI4 expressing delta-efg1 (EFG1) gene assessed as growth inhibition at 8 ug/ml by CLSI M27-A3 method; type: functional; conditions: read-out: GI; in short: as §1

Compound `NNc1ccc(S(=O)(=O)C(Cl)(Br)Br)cc1[N+](=O)[O-]` has an Activity (Candida albicans [1]) of 0.89%, an inhibition of growth at 0.5 µg/mL (Candida albicans [2]) of 97.9% and an Activity (Candida albicans [3]) of 1.5%. The Activity (Candida albicans [4]) was 0.81%, the MIC90 (Candida albicans [5]) was 4 mg/L (≈ 9.45 µM) and the inhibition of growth at 16 µg/mL (Candida albicans [6]) was 100%. For the same compound, the inhibition of growth at 16 µg/mL (Candida albicans [7]) was 100%, the inhibition of growth at 1 µg/mL (Candida albicans [8]) was 98.8% and the inhibition of growth at 2 µg/mL (Candida albicans [9]) was 99.1%. The inhibition of growth at 0.25 µg/mL (Candida albicans [10]) was 98.6%, the inhibition of growth at 16 µg/mL (Candida albicans [11]) was 100% and the inhibition of growth at 1 µg/mL (Candida albicans [12]) was 100%. For the same compound, the inhibition of growth at 0.25 µg/mL (Candida albicans [13]) was 17%, the Activity (Candida albicans [14]) was 2.25% and the inhibition of growth at 0.5 µg/mL (Candida albicans [15]) was 98.8%. For the same compound, the inhibition of growth at 1 µg/mL (Candida albicans [16]) was 98.8%, the inhibition of growth at 4 µg/mL (Candida albicans [17]) was 100% and the Activity (Candida albicans [18]) was 2.74%. It also gave an Activity (Candida albicans [19]) of 0.69%, an MIC90 (Candida albicans [20]) of 4 mg/L (≈ 9.45 µM) and an Activity (Candida albicans [21]) of 0.37%. The inhibition of growth at 2 µg/mL (Candida albicans [22]) was 99.3%, the inhibition of growth at 0.5 µg/mL (Candida albicans [23]) was 98.8% and the inhibition of growth at 16 µg/mL (Candida albicans [24]) was 100%. For the same compound, the inhibition of growth at 1 µg/mL (Candida albicans [25]) was 97.4%, the inhibition of growth at 16 µg/mL (Candida albicans [26]) was 100% and the Activity (Candida albicans [27]) was 0.8%. For the same compound, the Activity (Candida albicans [28]) was 0.9%, the inhibition of growth at 4 µg/mL (Candida albicans [29]) was 99.7% and the inhibition of growth at 8 µg/mL (Candida albicans [30]) was 99.8%.
